Compounds with a hit are over-represented: about 2.1% of the library has one in this group of screens.
M1 antag: human M1 muscarinic receptor antagonists, primary screen, CHO-K1 cells, Fluo-8 calcium fluorescence, 1536-well | inhibition, % at 3 µM | Muscarinic acetylcholine receptor M1 (Homo sapiens), P11229 | hit rate 1.3% among 360,000 | CHO-K1 hM1, ACh EC80 antagonist;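 active means percent inhibition above its own plate's cutoff, namely the mean of that plate's compound wells plus 3 SD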;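 further: peak over basal fluorescence ratio during 140 s after agonist addition; 0% = ACh EC80 plus DMSO and 100% = DMSO alone without agonist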
CHRM5 antagonist: human M5 muscarinic receptor antagonists, primary screen, CHO cells, Fluo-8 calcium fluorescence. inhibition, % at 3 µM. Muscarinic acetylcholine receptor M5 (Homo sapiens), P08912. hit rate 0.59% among 360,000. CHO-hM5 cells, ACh EC80;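 active means inhibition above a per-plate cutoff, the mean of that plate's test compounds plus 3 SD, cut at about 27% in these data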;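 further: 0% = acetylcholine EC80 with DMSO and 100% = DMSO without agonist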
Target sequence (P08912 whole entry, looked up): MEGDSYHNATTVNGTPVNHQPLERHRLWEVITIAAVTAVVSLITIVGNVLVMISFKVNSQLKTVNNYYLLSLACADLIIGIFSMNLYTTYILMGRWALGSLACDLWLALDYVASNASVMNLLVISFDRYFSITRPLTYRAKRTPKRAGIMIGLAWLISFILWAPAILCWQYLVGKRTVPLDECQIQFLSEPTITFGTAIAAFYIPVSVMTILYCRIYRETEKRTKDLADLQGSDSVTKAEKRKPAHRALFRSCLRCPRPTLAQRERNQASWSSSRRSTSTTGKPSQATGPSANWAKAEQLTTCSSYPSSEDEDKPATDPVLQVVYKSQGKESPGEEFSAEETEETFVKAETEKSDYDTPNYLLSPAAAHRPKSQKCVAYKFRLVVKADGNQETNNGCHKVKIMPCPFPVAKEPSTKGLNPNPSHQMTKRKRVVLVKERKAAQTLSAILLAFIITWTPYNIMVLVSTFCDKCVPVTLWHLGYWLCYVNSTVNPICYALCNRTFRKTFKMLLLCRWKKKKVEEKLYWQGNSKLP
M5 ag: human M5 muscarinic receptor agonists, primary screen, CHO-K1 cells, Fluo-8 calcium fluorescence | Muscarinic acetylcholine receptor M5 (Homo sapiens), P08912 | CHO-K1 hM5 cells; 0% DMSO wells, 100% maximal acetylcholine response | activation, % at 3 µM | hit rate 0.19% among 360,000;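 active means activation above the run's mean over test compounds plus 3 SD, cut at about 23% in these data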;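 further: signal is peak over basal fluorescence ratio across the kinetic read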
CHRM5 PAM: human M5 muscarinic receptor positive allosteric modulators, primary screen, CHO-K1 cells, Fluo-8 calcium fluorescence; CHO-K1 hM5, ACh EC20 PAM; 0% = ACh EC20, 100% = ACh EC100; Muscarinic acetylcholine receptor M5 (Homo sapiens), P08912; hit rate 0.3% among 360,000; AID 624038, 2012; activation, % at 3 µM;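 active means activation above the run cutoff, the mean activation of all test compounds plus 3 SD, cut at about 18% in these data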
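Assay system: CHO-K1 hM5 cells. Also added: acetylcholine at EC20 concentration, added after compound. Dosing: 3 µM, single dose. Times: compound preincubation 140 s before EC20 acetylcholine addition. Signal: Fluo-8 calcium fluorescence. Measure: % activation relative to EC20 and EC100 ACh responses. Repeats: singlicate, one well per test compound.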
M1 PAM: human M1 muscarinic receptor positive allosteric modulators, primary screen, CHO-K1 cells, Fluo-8 calcium fluorescence, 1536-well. Muscarinic acetylcholine receptor M1 (Homo sapiens), P11229. CHO-K1 hM1, ACh EC20; 0% = ACh EC20, 100% = maximal ACh. activation, % at 3 µM. hit rate 0.088% among 360,000. AID 588819, 2011; in the data active means activation above about 19%, passing the limit was not always enough
M1 ag: human M1 muscarinic receptor agonists, primary screen, Fluo-8 calcium fluorescence, CHO-K1 cells, HTS | CHO-K1 hM1, agonist mode; 0% DMSO, 100% acetylcholine EC100 | hit rate 0.33% among 360,000 | AID 588814, 2011 | activation, % at 3 µM;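 active means activation above the run's mean compound activation plus 3 SD, cut at about 16% in these data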;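 further: peak over basal fluorescence ratio within a 140 s kinetic read after compound addition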
* marks the source's active call; other numbers are inactive results; nt = not tested or not shown.

SMILES | M1 antag | CHRM5 antagonist | M5 ag | CHRM5 PAM | M1 PAM | M1 ag
COc1ccc(S(=O)(=O)N2CCCOC2CNC(=O)C(=O)NCc2ccco2)cc1C (configuration not stated) | -1.6 | -14.4 | 2.9 | 5.1 | 6.4 | -0.2
Cc1ccc(C)c(N2CCN(S(=O)(=O)c3ccc4c(c3)NC(=O)CC(=O)N4)CC2)c1 | -11.0 | 3.8 | -3.1 | -19.2 | 10.9 | -4.6
O=C(CSc1nc2ccccc2[nH]1)N1CCN(c2ccc(F)cc2)CC1 | -8.8 | 4.5 | -2.5 | -11.4 | 4.8 | -4.0
COc1ccc(C(CNC(=O)c2cccc(NS(=O)(=O)c3ccccc3)c2)N(C)C)cc1 (configuration not stated) | 48.2* | 13.7 | -8.2 | -7.1 | -19.9 | -6.2
O=C(NCCN1C(=O)S/C(=C\c2cccnc2)C1=O)c1ccc([N+](=O)[O-])s1 | -9.4 | 2.6 | 3.2 | 0.3 | 4.0 | -0.9
CCOC(=O)C1(CC2CC2)CCN(Cc2ccc(OC)cc2F)CC1 | 28.2* | 9.9 | -7.9 | -7.5 | -24.9 | -9.0
CN1CCC(OC(=O)c2ccccc2Cl)CC1 | 48.4* | 33.7* | -11.2 | -20.6 | -32.9 | -13.1
Cc1onc(-c2ccccc2)c1C(=O)NNC(=S)NC(=O)/C=C/c1ccccc1 | 4.6 | 2.3 | 4.1 | -3.4 | -10.3 | 40.4*
COc1ccc(/C=C/C(=O)OCC(=O)Nc2cccc(C(C)=O)c2)cc1 | -3.6 | 1.6 | 3.2 | -6.3 | -5.5 | -4.1
CCN(CCO)Cc1csc2c(Br)cccc12 | -41.4 | -6.9 | -3.6 | 4.0 | 23.1* | -3.6
COC(c1ccccc1)c1nnc(CCC(=O)N(C)CCc2ccccc2)o1 (configuration not stated) | -4.9 | -3.4 | 2.3 | 4.4 | 11.1 | -6.5
O=C(CSc1ccc(-c2ccccn2)nn1)c1ccccc1 | -9.0 | 4.5 | -2.5 | -3.3 | 1.2 | -2.9
O=C1C(Cl)=C(N2CCCCC2)C(=O)N1Cc1ccccc1 | -5.3 | 6.7 | 1.9 | -6.9 | -3.2 | -5.7
CC1=CC(C)(C)N(C(=O)c2ccccc2)c2ccc(C)cc21 | -8.2 | 1.8 | 23.4* | 6.2 | 5.8 | 27.7*
C=CCC1(C)C(=O)N(c2ccccc2)c2ccccc21 (configuration not stated) | -9.4 | -4.0 | -2.1 | 1.8 | 10.7 | -7.4
CCN(CC)CCn1c(-c2ccccc2)nc(=S)c2c1CC(C)(C)OC2 | 6.9 | 1.9 | -2.6 | -0.8 | -2.2 | -5.1
CCOc1cccc(CN2CCCC(C(=O)c3cccc(C(F)(F)F)c3)C2)c1O (configuration not stated) | -4.1 | 5.9 | 0.2 | 8.0 | 0.2 | -4.1
COc1ccc(C(=O)CSc2nnc(Cn3cnc4ccccc43)o2)cc1 | 31.9* | 12.6 | 9.4 | -14.3 | -10.1 | -1.1
CCc1nn(CC(=O)NCCCN2CCN(C)CC2)c(=O)c2cc3sccc3n12 | -6.5 | -2.3 | -3.1 | 6.2 | 10.7 | -4.2
O=C(CN(c1ccc(F)cc1)S(=O)(=O)c1ccc2c(c1)OCCO2)NCc1ccccc1 | 7.8 | -7.6 | 1.9 | 2.0 | -2.4 | -2.4
COc1ccccc1CNC(=O)CN(C)CC(=O)Nc1cccc(F)c1 | -11.2 | 2.0 | 1.8 | -5.4 | 7.8 | -2.6
Cc1ccc(NC(=O)CS(=O)CC(=O)N(C(C)C(=O)NC2CCCCC2)C(C)(C)C)cc1 (configuration not stated) | -2.2 | 27.5* | -3.7 | -11.1 | 1.8 | -5.9
CCOc1ccc2c(c1)N(C(=O)CN1C(=O)CCC1=O)C(C)(C)C=C2C | -21.6 | -4.9 | -6.7 | 3.3 | -1.0 | -4.0
Nc1cc(=O)[nH]c(SCCOc2ccccc2)n1 | 8.2 | 27.0* | -1.2 | -16.1 | -13.2 | -3.0
CCC(=O)OC1(C)C(=O)C=C2C=C(c3ccsc3)OC=C2C1=O (configuration not stated) | 17.0 | 18.3 | 4.5 | 1.1 | -5.9 | -3.9
SMILES | M1 antag | CHRM5 antagonist | M5 ag | CHRM5 PAM | M1 PAM | M1 ag
CC(=NNC(=S)N1CCN(c2ccccn2)CC1)c1nccs1 | -2.4 | 29.2* | -6.8 | -21.2 | -6.2 | -5.8
C=CCCC1(C)C(=O)N(c2ccccc2)c2ccccc21 (configuration not stated) | -0.3 | 21.3 | -1.6 | 24.7* | 3.5 | -2.8
CC(=O)Nc1cccc(-c2csc(Nc3ccccn3)n2)c1 | 0.6 | 2.6 | 1.4 | -3.6 | 3.8 | -5.9
CCOC(=O)C1CCCN(c2ncnc3c2oc2ccccc23)C1 (configuration not stated) | 21.0 | 8.3 | 9.0 | -18.1 | -10.5 | 0.1
Cc1c(Cc2ccc3c(c2)OCO3)sc(NC(=O)C2CC2)c1C(N)=O | -4.8 | 9.6 | -2.6 | 0.0 | 6.8 | 0.9
C=C(C)Cn1c(N2CCC(Cc3ccccc3)CC2)nc2c1c(=O)[nH]c(=O)n2C | -3.8 | -1.6 | -8.3 | -6.3 | 8.6 | 1.9
CCc1ccc(CN2CCC(Oc3ccc(C(=O)N4CCCC4)cc3)CC2)cc1 | 81.6* | 15.1 | -9.0 | -8.6 | -23.7 | -5.8
O=C(CCn1c(=O)[nH]c2ccsc2c1=O)N1CCN(c2ccc([N+](=O)[O-])cc2)CC1 | -19.4 | -2.5 | -1.0 | 3.3 | 16.0 | -2.7
OC(CC#CCN1CCCCC1)(c1ccccc1)c1ccccc1 | 96.8* | 26.1 | -18.8 | -29.8 | -28.6 | -6.7
COC(=O)C1=C(C)N(CCc2ccc(OC)c(OC)c2)C(=O)C1 | -18.0 | 21.5 | -2.6 | 27.9* | 7.2 | -2.0
O=C(c1cc(COc2cccc(C(F)(F)F)c2)on1)N1CCC(Oc2cccnc2)CC1 | 37.2* | 21.6 | 5.2 | -14.8 | -13.7 | 1.6
Cc1ccccc1NC(=O)CSc1nnc(C2CC2)n1CC1CCCO1 (configuration not stated) | 2.6 | 10.9 | -0.2 | 3.6 | -2.1 | -4.9
Cc1ccc(-c2nn(CC(=O)N(C)C)c(=O)c3ccccc23)cc1S(=O)(=O)N(C)C | -50.2 | 0.4 | 1.9 | -9.2 | 21.2* | -2.8
Fc1ccccc1CN1CCCCCCC1 | 4.6 | -5.7 | -4.2 | 2.4 | -4.7 | -11.8
CN(/N=C/c1ccc(-c2ccc([N+](=O)[O-])cc2)o1)c1ccccc1 | 4.0 | 25.0 | 33.6* | -3.7 | 1.7 | 15.5
COc1ccc2cc(CN(Cc3cccs3)Cc3nnnn3Cc3ccccc3)c(=O)[nH]c2c1 | -0.9 | 17.7 | -0.1 | -6.1 | -0.8 | -5.6
S=C1NCN(Cc2ccccc2)CN1C1CCCCC1 | -8.6 | -8.9 | -0.8 | 20.8* | 6.3 | -3.5
